Published values of several laboratories.
Compare with care: the assays were run in different laboratories.
OPRK1: Kappa-type opioid receptor (OPRK1, Cavia porcellus, UniProt P41144)
ADRA1A: Alpha-1A adrenergic receptor (ADRA1A, Homo sapiens, UniProt P35348)
HRH2: Histamine H2 receptor (HRH2, Homo sapiens, UniProt P25021)

SMILES | target | test | setting | quantity | value
Cc1cc(O)cc(C)c1C[C@H](N)C(=O)N[C@H](CCCNC(=N)N)C(=O)N[C@@H](Cc1c(C)cccc1C(C)C)C(=O)N[C@@H](CCCCN)C(N)=O | OPRK1 | ligand displacement, radioligand | cell membranes | Ki | 0.236 nM
CC[C@H](C)[C@H](NC(=O)[C@H](CC(C)C)NC(=O)[C@H](Cc1c[nH]c2ccccc12)NC(=O)[C@H](CCCCN)NC(=O)[C@H](CC(C)C)NC(=O)[C@H](Cc1ccccc1)NC(=O)[C@H](CCC(=O)O)NC(=O)[C@H](CCC(N)=O)NC(=O)[C@@H](NC(=O)[C@H](C)NC(=O)[C@H](CC(C)C)NC(=O)[C@H](CC(=O)O)NC(=O)[C@H](CC(=O)O)NC(=O)[C@H](CC(C)C)NC(=O)[C@H](CC(C)C)NC(=O)[C@H](CCCCN)NC(=O)[C@H](CC(N)=O)NC(=O)[C@H](Cc1ccc(O)cc1)NC(=O)[C@H](CC(=O)O)NC(=O)[C@H](CO)NC(=O)[C@@H](NC(=O)[C@H](Cc1ccccc1)NC(=O)[C@@H](NC(=O)CNC(=O)[C@H](CC(=O)O)NC(=O)[C@H](C)NC(=O)[C@@H](N)Cc1c[nH]cn1)[C@@H](C)O)[C@@H](C)O)[C@@H](C)O)C(=O)N[C@@H](CC(N)=O)C(=O)N[C@@H](CCC(N)=O)C(=O)N[C@@H](CCCCN)C(=O)N[C@H](C(=O)N[C@H](C(=O)N[C@@H](CCC(N)=O)C(=O)O)[C@@H](C)O)C(C)C | Glucagon-like peptide 2 receptor (GLP2R, Homo sapiens, UniProt O95838) | reporter gene, agonist, luciferase |  | EC50 | 1.41 nM
Cc1cc(O)cc(C)c1C[C@H](N)C(=O)N[C@H](C)C(=O)NCC(=O)N[C@@H](Cc1ccc(Cl)cc1)C(=O)N(C)CCC[C@@]1(c2ccc(F)cc2)OCc2cc(C#N)ccc21 | ADRA1A | ligand displacement, radioligand |  | Ki | 4600 nM
Cc1cc(O)cc(C)c1C[C@H](C)C(=O)N[C@@H]1C/C=C\CC[C@@H](C(N)=O)NC(=O)[C@H](Cc2ccccc2)NC(=O)[C@H](Cc2ccccc2)NC1=O | OPRK1 | ligand displacement, radioligand | cell membranes | Ki | 185 nM
CNc1nc2cc(OCCCCN3CCN(c4cccc(Cl)c4Cl)CC3)ccc2s1 | HRH2 | ligand displacement, radioligand |  | Ki | 310 nM
CCCC[C@@H](NC(=O)[C@@H](N)Cc1c(C)cc(O)cc1C)C(=O)NCC(=O)N[C@@H](Cc1ccc(F)cc1)C(=O)N(C)CCC[C@@]1(c2ccc(F)cc2)OCc2cc(C#N)ccc21 | ADRA1A | ligand displacement, radioligand |  | Ki | > 10000 nM
OC(c1ccc(F)cc1)C(F)(F)CCN1CCC(O)(c2ccc(Cl)cc2)CC1 (racemic) | HRH2 | cell-free assay, radioligand |  | Ki | 4830 nM
CC[C@H](C)[C@H](NC(=O)[C@H](CCCNC(=N)N)NC(=O)[C@H](CC(C)C)NC(=O)[C@@H](N)Cc1ccccc1)C(=O)N[C@@H](CCCNC(=N)N)C(=O)N1CCC[C@H]1C(=O)N[C@@H](CCCCN)C(=O)O | ADRA1A | cell-free assay, radioligand |  | Ki | > 10000 nM
